ChEMBL document CHEMBL4689842, “EUbOPEN Chemogenomics Library wave 1” (2021)

Tested on: U2OS
Assay: Multiplex assay against U2OS
Format: toxicity, cell-based
Conditions: human
In short: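 With compound added, live cells were imaged on a CQ1 microscope at 37°C and 5% CO2; staining with Hoechst33342, BioTracker Green Microtubule Cytoskeleton Dye, MitoTracker Red and Annexin V Alexa Fluor 680 had been done at seeding. The CellPathfinder machine-learning gating scheme split cells into Hoechst high-intensity objects or normal cells, normal cells into healthy, pyknosed or fragmented nuclei, and pyknosed cells into mitotic or apoptotic. The tubulin, mitochondrial-mass and membrane-permeability phenotypes are per cents of healthy-nucleus cells.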

[1] = 12 h, 1 µM, compound concentration 1 uM, replicate 1
[2] = 12 h, 1 µM, compound concentration 1 uM, replicate 2
[3] = 12 h, 10 µM, compound concentration 10 uM, replicate 1
[4] = 12 h, 10 µM, compound concentration 10 uM, replicate 2
[5] = 24 h, 1 µM, compound concentration 1 uM, replicate 1
[6] = 24 h, 1 µM, compound concentration 1 uM, replicate 2
[7] = 24 h, 10 µM, compound concentration 10 uM, replicate 1
[8] = 24 h, 10 µM, compound concentration 10 uM, replicate 2
[9] = 48 h, 1 µM, compound concentration 1 uM, replicate 1
[10] = 48 h, 1 µM, compound concentration 1 uM, replicate 2
[11] = 48 h, 10 µM, compound concentration 10 uM, replicate 1
[12] = 48 h, 10 µM, compound concentration 10 uM, replicate 2

Cc1cccc(CN2CCN(C(c3ccccc3)c3ccc(Cl)cc3)CC2)c1.Cl.Cl (configuration not stated)
Population Apoptotic (%) [1]: 27%
Population Fragmented Nuclei (%) [1]: 4%
Population Healthy Nuclei (%) [1]: 87%
Population Hoechst High Intensity Objects (%) [1]: 6%
Population Membrane Permeable-Phenotype (%) [1]: 3%
Population Mitochondria Different-Phenotype (%) [1]: 6%
Population Mitotic Cells (%) [1]: 72%
Population Normal (%) [1]: 93%
Population Pyknosed Nuclei (%) [1]: 7%
Population Tubulin-Different-Phenotype (%) [1]: 3%
Total Cell Count [1]: 182
Population Apoptotic (%) [2]: 0%
Population Fragmented Nuclei (%) [2]: 16%
Population Healthy Nuclei (%) [2]: 79%
Population Hoechst High Intensity Objects (%) [2]: 8%
Population Membrane Permeable-Phenotype (%) [2]: 4%
Population Mitochondria Different-Phenotype (%) [2]: 26%
Population Mitotic Cells (%) [2]: 100%
Population Normal (%) [2]: 91%
Population Pyknosed Nuclei (%) [2]: 3%
Population Tubulin-Different-Phenotype (%) [2]: 23%
Total Cell Count [2]: 48
Population Apoptotic (%) [3]: 54%
Population Fragmented Nuclei (%) [3]: 6%
Population Healthy Nuclei (%) [3]: 76%
Population Hoechst High Intensity Objects (%) [3]: 5%
Population Membrane Permeable-Phenotype (%) [3]: 4%
Population Mitochondria Different-Phenotype (%) [3]: 73%
Population Mitotic Cells (%) [3]: 45%
Population Normal (%) [3]: 94%
Population Pyknosed Nuclei (%) [3]: 16%
Population Tubulin-Different-Phenotype (%) [3]: 78%
Total Cell Count [3]: 149
Population Apoptotic (%) [4]: 50%
Population Fragmented Nuclei (%) [4]: 14%
Population Healthy Nuclei (%) [4]: 72%
Population Hoechst High Intensity Objects (%) [4]: 6%
Population Membrane Permeable-Phenotype (%) [4]: 6%
Population Mitochondria Different-Phenotype (%) [4]: 61%
Population Mitotic Cells (%) [4]: 50%
Population Normal (%) [4]: 93%
Population Pyknosed Nuclei (%) [4]: 13%
Population Tubulin-Different-Phenotype (%) [4]: 47%
Total Cell Count [4]: 58
Population Apoptotic (%) [5]: 45%
Population Fragmented Nuclei (%) [5]: 7%
Population Healthy Nuclei (%) [5]: 86%
Population Hoechst High Intensity Objects (%) [5]: 5%
Population Membrane Permeable-Phenotype (%) [5]: 2%
Population Mitochondria Different-Phenotype (%) [5]: 8%
Population Mitotic Cells (%) [5]: 54%
Population Normal (%) [5]: 94%
Population Pyknosed Nuclei (%) [5]: 6%
Population Tubulin-Different-Phenotype (%) [5]: 2%
Total Cell Count [5]: 176
Population Apoptotic (%) [6]: 80%
Population Fragmented Nuclei (%) [6]: 18%
Population Healthy Nuclei (%) [6]: 73%
Population Hoechst High Intensity Objects (%) [6]: 10%
Population Membrane Permeable-Phenotype (%) [6]: 11%
Population Mitochondria Different-Phenotype (%) [6]: 13%
Population Mitotic Cells (%) [6]: 20%
Population Normal (%) [6]: 89%
Population Pyknosed Nuclei (%) [6]: 8%
Population Tubulin-Different-Phenotype (%) [6]: 22%
Total Cell Count [6]: 47
Population Apoptotic (%) [7]: 42%
Population Fragmented Nuclei (%) [7]: 6%
Population Healthy Nuclei (%) [7]: 74%
Population Hoechst High Intensity Objects (%) [7]: 7%
Population Membrane Permeable-Phenotype (%) [7]: 2%
Population Mitochondria Different-Phenotype (%) [7]: 65%
Population Mitotic Cells (%) [7]: 57%
Population Normal (%) [7]: 92%
Population Pyknosed Nuclei (%) [7]: 19%
Population Tubulin-Different-Phenotype (%) [7]: 61%
Total Cell Count [7]: 181
Population Apoptotic (%) [8]: 11%
Population Fragmented Nuclei (%) [8]: 10%
Population Healthy Nuclei (%) [8]: 77%
Population Hoechst High Intensity Objects (%) [8]: 5%
Population Membrane Permeable-Phenotype (%) [8]: 5%
Population Mitochondria Different-Phenotype (%) [8]: 63%
Population Mitotic Cells (%) [8]: 88%
Population Normal (%) [8]: 94%
Population Pyknosed Nuclei (%) [8]: 12%
Population Tubulin-Different-Phenotype (%) [8]: 45%
Total Cell Count [8]: 67
Population Apoptotic (%) [9]: 30%
Population Fragmented Nuclei (%) [9]: 5%
Population Healthy Nuclei (%) [9]: 85%
Population Hoechst High Intensity Objects (%) [9]: 3%
Population Membrane Permeable-Phenotype (%) [9]: 1%
Population Mitochondria Different-Phenotype (%) [9]: 11%
Population Mitotic Cells (%) [9]: 69%
Population Normal (%) [9]: 96%
Population Pyknosed Nuclei (%) [9]: 8%
Population Tubulin-Different-Phenotype (%) [9]: 5%
Total Cell Count [9]: 192
Population Apoptotic (%) [10]: 0%
Population Fragmented Nuclei (%) [10]: 9%
Population Healthy Nuclei (%) [10]: 84%
Population Hoechst High Intensity Objects (%) [10]: 7%
Population Membrane Permeable-Phenotype (%) [10]: 5%
Population Mitochondria Different-Phenotype (%) [10]: 16%
Population Mitotic Cells (%) [10]: 100%
Population Normal (%) [10]: 92%
Population Pyknosed Nuclei (%) [10]: 6%
Population Tubulin-Different-Phenotype (%) [10]: 24%
Total Cell Count [10]: 45
Population Apoptotic (%) [11]: 54%
Population Fragmented Nuclei (%) [11]: 8%
Population Healthy Nuclei (%) [11]: 72%
Population Hoechst High Intensity Objects (%) [11]: 4%
Population Membrane Permeable-Phenotype (%) [11]: 3%
Population Mitochondria Different-Phenotype (%) [11]: 42%
Population Mitotic Cells (%) [11]: 45%
Population Normal (%) [11]: 95%
Population Pyknosed Nuclei (%) [11]: 18%
Population Tubulin-Different-Phenotype (%) [11]: 44%
Total Cell Count [11]: 299
Population Apoptotic (%) [12]: 25%
Population Fragmented Nuclei (%) [12]: 12%
Population Healthy Nuclei (%) [12]: 71%
Population Hoechst High Intensity Objects (%) [12]: 5%
Population Membrane Permeable-Phenotype (%) [12]: 7%
Population Mitochondria Different-Phenotype (%) [12]: 30%
Population Mitotic Cells (%) [12]: 75%
Population Normal (%) [12]: 94%
Population Pyknosed Nuclei (%) [12]: 16%
Population Tubulin-Different-Phenotype (%) [12]: 18%
Total Cell Count [12]: 95
